Nine molecules from publication PMC5487498 (World Journal of Gastroenterology, 2017) can be followed below.

Common to all, as to test: MTS cell proliferation/viability assay
One assay deals with HCT116. It counts as cell-based, human. Particulars: read-out: IC50 HCT116, 72 h incubation. The procedure, abridged: (§1)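 Cells were seeded at 10 × 10^3 cells/well and exposed 24 h later to test compound at 100, 50, 10, 5, 1 and 0.1 μmol/L for 72 h. MTS was then added for 2 h and absorbance read at 490 nm, with untreated control taken as 100%. HCT116 was grown in RPMI 1640; Caco-2 and murine 3T3 fibroblasts in high-glucose DMEM with pyruvate, 10% FBS and penicillin/streptomycin, at 37 °C and 5% CO2.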

The test system of a further assay is 3T3. The assay is classed as cell-based, murine. Particulars: read-out: IC50 3T3, 72 h incubation, non-cancer fibroblasts. In short, it runs like this:
as §1

The next assay relates to CaCo-2. It counts as cell-based, human. Particulars: read-out: IC50 CaCo-2, 72 h incubation. In short, it runs like this:
as §1

On to `COC1N(OC)c2ccccc2C12CN=C(Nc1ccc(C(F)(F)F)cc1)S2` (racemic) [Compound K-452, (±)-cis-1,2-dimethoxy-2’-(4-trifluoromethylphenylamino)spiro{indoline-3,5’[4’,5’]dihydrothiazol}], for which the IC50 in the assay with HCT116, in the assay with 3T3 and with CaCo-2 was greater than 100 µM each time.
As for `CON1C(=O)C2(CN=C(Nc3ccc(Br)cc3)S2)c2ccccc21` (racemic) [Compound K-463, (±)-1-methoxy-2’-(4-bromophenylamino)spiro{indoline-3,5’-[4’,5’]-dihydrothiazol}-2-one], the values for the IC50 with HCT116, in the assay with 3T3 and in the assay on CaCo-2 were 33 ± 2.67 µM, 61.1 ± 2.25 µM and 74.18 ± 0.001 µM, respectively.
On the same counts, the results for `CC(C)(C)OC(=O)N1c2ccccc2C2(CN=C(Nc3ccc(Cl)cc3)S2)C1N1CCCCC1` (racemic) [Compound K-467, trans-(±)-1-(terc-buthoxycarbonyl)-2-(1-piperidyl)-2’-(4-chlorophenylamino)spiro{indoline-3,5’-[4’,5’]dihydrothiazol}] are greater than 100 µM, greater than 100 µM and greater than 100 µM.
On the same counts, the results for `CON1C(=O)C2(CN=C(Nc3ccc(C(F)(F)F)cc3)S2)c2ccccc21` (racemic) [Compound K-465, (±)-1-methoxy-2’-(4-trifluoromethylphenylamino)spiro{indoline-3,5’-[4’,5’]-dihydrothiazol}-2-one] are 33.7 ± 2.78 µM, 34.9 ± 2.01 µM and 35.7 ± 6.49 µM.
On to `COC1N(OC)c2ccc(F)cc2C12CN=C(SC)S2` (racemic) [Compound K-462, (±)-cis-5-fluoro-1-methoxyspirobrassinolmethylether], for which the IC50 with HCT116, in the assay with 3T3 and in the assay with CaCo-2 was greater than 100 µM each time.
For the molecule `COn1cc(CNC(=O)SC)c2cc(F)ccc21` [Compound K-459, 5-fluoro-1-methoxybrassitin], the IC50 with HCT116, in the assay on 3T3 and in the assay on CaCo-2 was greater than 100 µM throughout.
Consider `CSC(=O)NCc1c[nH]c2ccc(F)cc12` [Compound K-455, 5-fluorobrassitin], for which the IC50 in the assay on HCT116, with 3T3 and in the assay on CaCo-2 was greater than 100 µM each time.
As for `CON1C(=O)C2(CN=C(Nc3ccc(C)cc3)S2)c2ccccc21` (racemic) [Compound K-466, (±)-1-methoxy-2’-(4-methylphenylamino)spiro{indoline-3,5’-[4’,5’]-dihydrothiazol}-2-one], the IC50 with HCT116, in the assay on 3T3 and in the assay with CaCo-2 was greater than 100 µM in each case.
`CC(C)(C)OC(=O)N1c2ccccc2C2(CN=C(Nc3ccc(C(F)(F)F)cc3)S2)C1N1CCCCC1` (racemic) [Compound K-471, trans-(±)-1-(terc-buthoxycarbonyl)-2-(1-piperidyl)-2’-(4-trifluoromethylphenylamino)spiro{indoline-3,5’-[4’,5’]dihydrothiazol}]: the IC50 with HCT116, in the assay on 3T3 and in the assay with CaCo-2 was greater than 100 µM throughout.

One may read the IC50 as the concentration at which inhibition is half-maximal.
